Measured values: ChEMBL document CHEMBL2385036, “Peptaibols, tetramic acid derivatives, isocoumarins, and sesquiterpenes from a Bionectria sp. (MSX 47401)” (J Nat Prod, 2013)
pIC50: −log10 of the molar value. Values after ≈ are worked out from the molar mass of the structure shown. Active and inactive are the calls of the source. The rule behind the calls is not given here.

Tests used:
Cryptococcus neoformans = experiment: Antifungal activity against Cryptococcus neoformans after 7 days by broth microdilution method; type: functional; details: 168 h
In short: (§1)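 MIC by broth method: cultures diluted 10- to 100,000-fold in growth medium, with both undiluted cultures and the dilutions used as inocula; each measurement run in duplicate.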

Staphylococcus aureus [1] = experiment: Antimicrobial activity against methicillin-resistant Staphylococcus aureus GU 52300 after 7 days by broth microdilution method; type: functional; details: GU 52300, 168 h
In short: (§2)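 MIC read-out; inocula were undiluted cultures plus cultures diluted 10- to 100,000-fold in growth medium. All measurements were run in duplicate.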

Staphylococcus aureus [2] = experiment: Antimicrobial activity against methicillin-resistant Staphylococcus aureus GU 36361 after 7 days by broth microdilution method; type: functional; details: GU 36361, 168 h; in short: as §2
Staphylococcus aureus [3] = experiment: Antimicrobial activity against methicillin-resistant Staphylococcus aureus GU 53016 after 7 days by broth microdilution method; type: functional; details: GU 53016, 168 h; in short: as §2
Staphylococcus aureus [4] = experiment: Antimicrobial activity against methicillin-resistant Staphylococcus aureus ATCC 43300 after 7 days by broth microdilution method; type: functional; details: ATCC 43300, 168 h; in short: as §2
Staphylococcus aureus [5] = experiment: Antimicrobial activity against methicillin-resistant Staphylococcus aureus GU 34380 after 7 days by broth microdilution method; type: functional; details: GU 34380, 168 h; in short: as §2
Staphylococcus aureus [6] = experiment: Antimicrobial activity against Staphylococcus aureus ATCC 6538 after 7 days by broth microdilution method; type: functional; details: ATCC 6538, 168 h; in short: as §2
Staphylococcus aureus [7] = experiment: Antimicrobial activity against methicillin-resistant Staphylococcus aureus GU 34864 after 7 days by broth microdilution method; type: functional; details: GU 34864, 168 h; in short: as §2
Staphylococcus aureus [8] = experiment: Antimicrobial activity against methicillin-resistant Staphylococcus aureus DA 1 after 7 days by broth microdilution method; type: functional; details: DA 1, 168 h; in short: as §2
Candida albicans = experiment: Antifungal activity against Candida albicans after 7 days by broth microdilution method; type: functional; details: 168 h; in short: as §1
Aspergillus niger = experiment: Antifungal activity against Aspergillus niger after 7 days by broth microdilution method; type: functional; details: 168 h; in short: as §1
SF-268 = experiment: Cytotoxicity against human SF268 cells after 72 hrs by MTS assay; type: functional, cell-based
In short: (§3)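 Cell lines were MCF-7 human breast carcinoma (Karmanos Cancer Center), NCI-H460 human large cell lung carcinoma (ATCC HTB-177) and SF-268 human astrocytoma (NCI Developmental Therapeutics Program). The cytotoxicity protocol followed an earlier report.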

NCI-H460 = experiment: Cytotoxicity against human NCI-H460 cells after 72 hrs by MTS assay; type: functional, cell-based; in short: as §3
MCF7 = experiment: Cytotoxicity against human MCF7 cells after 72 hrs by MTS assay; type: functional, cell-based; in short: as §3

Row | SMILES | MIC (Cryptococcus neoformans) | MIC (Staphylococcus aureus [1]) | MIC (Staphylococcus aureus [2]) | MIC (Staphylococcus aureus [3]) | MIC (Staphylococcus aureus [4]) | MIC (Staphylococcus aureus [5]) | MIC (Staphylococcus aureus [6]) | MIC (Staphylococcus aureus [7]) | MIC (Staphylococcus aureus [8]) | MIC (Candida albicans) | MIC (Aspergillus niger) | Activity (SF-268) | Activity (NCI-H460) | Activity (MCF7) | pIC50 (SF-268; SF-268, 72 h) | pIC50 (NCI-H460; NCI-H460, 72 h) | pIC50 (MCF7; MCF7, 72 h)
1 | CC1=CC[C@H]([C@](C)(O)CCC(O)C(C)(C)O)CC1 (some centres not stated) | > 118 µg/mL | > 118 µg/mL | > 118 µg/mL | > 118 µg/mL | > 118 µg/mL | > 118 µg/mL | > 118 µg/mL | > 118 µg/mL | > 118 µg/mL | > 118 µg/mL | > 118 µg/mL | – | – | – | – | – | –
2 | CC(CCCCCCCCC(=O)CCCCCCCCC[C@@H](O)CO[C@@H]1O[C@H](CO)[C@@H](O)[C@H](O)[C@H]1O)C(=O)C1=C(O)C(Cc2ccc(O)cc2)=NC1=O (some centres not stated) | > 55 µg/mL | 28 µg/mL (≈ 37.4 µM) | 28 µg/mL (≈ 37.4 µM) | 28 µg/mL (≈ 37.4 µM) | 14 µg/mL (≈ 18.7 µM) | 14 µg/mL (≈ 18.7 µM) | 14 µg/mL (≈ 18.7 µM) | 14 µg/mL (≈ 18.7 µM) | 14 µg/mL (≈ 18.7 µM) | > 55 µg/mL | > 55 µg/mL | inactive | inactive | inactive | – | – | –
3 | CC[C@H](C)[C@@H](NC(=O)[C@@](C)(CC)NC(=O)[C@@H]1C[C@@H](O)CN1C(=O)[C@@](C)(CC)NC(=O)[C@@](C)(CC)NC(=O)C(C)(C)NC(=O)[C@@H]1C[C@@H](O)CN1C(=O)[C@@](C)(CC)NC(=O)[C@H](CC(C)C)NC(=O)[C@@H]1C[C@@H](O)CN1C(=O)[C@](C)(CC)NC(=O)[C@H](CC(C)C)NC(=O)[C@@H]1C[C@@H](O)CN1C(=O)C(C)(C)NC(C)=O)C(=O)O[C@@H]([C@H](O)[C@H](O)CO)[C@H](O)CO | > 118 µg/mL | > 118 µg/mL | > 118 µg/mL | > 118 µg/mL | > 118 µg/mL | > 118 µg/mL | > 118 µg/mL | > 118 µg/mL | > 118 µg/mL | > 118 µg/mL | > 118 µg/mL | – | – | – | – | – | –
4 | CC(=O)c1coc(=O)c2c(O)cc(O)c(C)c12 | – | – | – | – | – | – | – | – | – | – | – | – | – | – | < 5.00 | < 5.00 | < 5.00
5 | C[C@@H]1[C@H](O)[C@@H](C)/C=C/C=C/C=C/C=C/C=C/C=C/C=C/[C@H](O[C@@H]2O[C@H](C)[C@@H](O)[C@H](N)[C@@H]2O)C[C@@H]2O[C@](O)(C[C@@H](O)C[C@@H](O)[C@H](O)CC[C@@H](O)C[C@@H](O)CC(=O)O[C@H]1C)C[C@H](O)[C@H]2C(=O)O [AMPHOTERICIN B] | 25 µg/mL (≈ 27.1 µM) | – | – | – | – | – | – | – | – | 25 µg/mL (≈ 27.1 µM) | 100 µg/mL (≈ 108 µM) | – | – | – | – | – | –
6 | CC[C@H](C)[C@@H](NC(=O)[C@@](C)(CC)NC(=O)[C@@H]1C[C@@H](O)CN1C(=O)C(C)(C)NC(=O)[C@@](C)(CC)NC(=O)C(C)(C)NC(=O)[C@@H]1C[C@@H](O)CN1C(=O)[C@@](C)(CC)NC(=O)[C@H](CC(C)C)NC(=O)[C@@H]1C[C@@H](O)CN1C(=O)[C@](C)(CC)NC(=O)[C@H](CC(C)C)NC(=O)[C@@H]1C[C@@H](O)CN1C(=O)C(C)(C)NC(C)=O)C(=O)O[C@@H]([C@H](O)[C@H](O)CO)[C@H](O)CO [CLONOSTACHIN] | > 118 µg/mL | > 118 µg/mL | > 118 µg/mL | > 118 µg/mL | > 118 µg/mL | > 118 µg/mL | > 118 µg/mL | > 118 µg/mL | > 118 µg/mL | > 118 µg/mL | > 118 µg/mL | – | – | – | – | – | –
7 | CN[C@H](CC(C)C)C(=O)N[C@H]1C(=O)N[C@@H](CC(N)=O)C(=O)N[C@H]2C(=O)N[C@H]3C(=O)N[C@H](C(=O)N[C@H](C(=O)O)c4cc(O)cc(O)c4-c4cc3ccc4O)[C@H](O)c3ccc(c(Cl)c3)Oc3cc2cc(c3O[C@@H]2O[C@H](CO)[C@@H](O)[C@H](O)[C@H]2O[C@H]2C[C@](C)(N)[C@H](O)[C@H](C)O2)Oc2ccc(cc2Cl)[C@H]1O [VANCOMYCIN] | – | – | 0.75 µg/mL (≈ 0.518 µM) | 0.38 µg/mL (≈ 0.262 µM) | 0.25 µg/mL (≈ 0.173 µM) | – | 0.25 µg/mL (≈ 0.173 µM) | 0.38 µg/mL (≈ 0.262 µM) | 0.25 µg/mL (≈ 0.173 µM) | – | – | – | – | – | – | – | –
8 | CC(CCCCCCCCC(=O)CCCCCCCCC[C@@H](O)CO)C(=O)C1=C(O)[C@H](Cc2ccc(O)cc2)NC1=O (some centres not stated) [VIRGINEONE AGLYCONE] | > 88 µg/mL | 5.5 µg/mL (≈ 9.36 µM) | 5.5 µg/mL (≈ 9.36 µM) | 2.8 µg/mL (≈ 4.76 µM) | 2.8 µg/mL (≈ 4.76 µM) | 2.8 µg/mL (≈ 4.76 µM) | 2.8 µg/mL (≈ 4.76 µM) | 2.8 µg/mL (≈ 4.76 µM) | 2.8 µg/mL (≈ 4.76 µM) | > 88 µg/mL | > 88 µg/mL | inactive | inactive | inactive | – | – | –
9 | CC(CCCCCCCCC(=O)CCCCCCCCCC(O)CO[C@@H]1O[C@H](CO)[C@@H](O)[C@H](O)[C@@H]1O)C(=O)C1=C(O)C(Cc2ccc(O)cc2)NC1=O (some centres not stated) [VIRGINEONE] | 14.4 µg/mL (≈ 19.2 µM) | 7.2 µg/mL (≈ 9.6 µM) | 7.2 µg/mL (≈ 9.6 µM) | 7.2 µg/mL (≈ 9.6 µM) | 7.2 µg/mL (≈ 9.6 µM) | 7.2 µg/mL (≈ 9.6 µM) | 7.2 µg/mL (≈ 9.6 µM) | 7.2 µg/mL (≈ 9.6 µM) | 7.2 µg/mL (≈ 9.6 µM) | 14.4 µg/mL (≈ 19.2 µM) | 14.4 µg/mL (≈ 19.2 µM) | inactive | inactive | inactive | – | – | –
